Experimental data collected from several papers.
Target: Focal adhesion kinase 1 (PTK2, Homo sapiens, UniProt Q05397)

Compound | read-out | action | method | tested at | endpoint | result
N#CC1(c2ccccn2)CCN(Cc2cc(C(=O)O)c(=O)n3ccccc23)CC1 | cell-free assay |  | competition with immobilised ligand | 1 µM | remaining binding | 100%
COc1ncccc1-c1cnn2ccc(N3CCN(C(=O)OC(C)C)CC3)nc12 | binding |  | competition with immobilised ligand | 1 µM | remaining binding | 97%
Cn1cc(-c2cccc(N3CCc4c(sc5c4CC(C)(C)C5)C3=O)c2CO)cc(Nc2ccncn2)c1=O | enzyme activity | inhibitor |  | 1 µM | inhibition | 3%
CC(C)(C)c1cc(C=C(C#N)C#N)cc(Br)c1O | enzyme activity | inhibitor |  | 0.5 µM | remaining activity | 107%
Cn1cc(-c2cc(F)cc(N3CCn4c(cc5c4CCCC5)C3=O)c2CO)cc(Nc2ccc(N3CCN(C4COC4)CC3)cn2)c1=O | enzyme activity | inhibitor |  | 0.1 µM | inhibition | 18%
Nc1ncc(-c2nc(N3CCOCC3)nc(N3CCOCC3)n2)c(C(F)F)n1 | binding |  | competition with immobilised ligand | 10 µM | remaining binding | 100%
Cn1cncc1[C@](O)(COc1ccc(C#N)cc1-c1ccc(OC(F)(F)F)cc1)c1ccc(C#N)cc1 | cell-free assay |  | competition with immobilised ligand | 1 µM | remaining binding | 77%
O=c1[nH]c2ccccc2n1C1CCN(Cc2ccc(-c3[nH]c4cc5ncnc5cc4nc3-c3ccccc3)cc2)CC1 | cell-free assay |  |  | 0.5 µM | remaining signal | 108%
Cc1nn(C)cc1-c1nc2c(N3CCN(Cc4ccc(Cl)cc4)CC3)c(Cl)cnc2[nH]1 | binding |  | competition with immobilised ligand | 1 µM | remaining binding | 95%
C#Cc1n[nH]c2c(-c3cn(C(C)c4ccccn4)c(=O)[nH]c3=O)cc(F)cc12 (stereo not shown) | enzyme activity | inhibitor |  | 1 µM | inhibition | 5.6%
